Laboratory results taken from ChEMBL document CHEMBL4052618, “Design, synthesis, SAR discussion, in vitro and in vivo evaluation of novel selective EGFR modulator to inhibit L858R/T790M double mutants” (Eur J Med Chem, 2017).

Assays:
[1] = molecular target: Epidermal growth factor receptor (Homo sapiens, UniProt P00533); assay: Inhibition of human recombinant cytoplasmic GST-tagged EGFR (668 to 1210 residues) expressed in baculovirus using TK-substrate-biotin preincubated for 15 mins followed by substrate addition measured after 60 mins by FRET-based Z'-Lyte assay
Chain of Epidermal growth factor receptor (Homo sapiens, UniProt P00533) (P00533 whole entry, the tested form may be a part): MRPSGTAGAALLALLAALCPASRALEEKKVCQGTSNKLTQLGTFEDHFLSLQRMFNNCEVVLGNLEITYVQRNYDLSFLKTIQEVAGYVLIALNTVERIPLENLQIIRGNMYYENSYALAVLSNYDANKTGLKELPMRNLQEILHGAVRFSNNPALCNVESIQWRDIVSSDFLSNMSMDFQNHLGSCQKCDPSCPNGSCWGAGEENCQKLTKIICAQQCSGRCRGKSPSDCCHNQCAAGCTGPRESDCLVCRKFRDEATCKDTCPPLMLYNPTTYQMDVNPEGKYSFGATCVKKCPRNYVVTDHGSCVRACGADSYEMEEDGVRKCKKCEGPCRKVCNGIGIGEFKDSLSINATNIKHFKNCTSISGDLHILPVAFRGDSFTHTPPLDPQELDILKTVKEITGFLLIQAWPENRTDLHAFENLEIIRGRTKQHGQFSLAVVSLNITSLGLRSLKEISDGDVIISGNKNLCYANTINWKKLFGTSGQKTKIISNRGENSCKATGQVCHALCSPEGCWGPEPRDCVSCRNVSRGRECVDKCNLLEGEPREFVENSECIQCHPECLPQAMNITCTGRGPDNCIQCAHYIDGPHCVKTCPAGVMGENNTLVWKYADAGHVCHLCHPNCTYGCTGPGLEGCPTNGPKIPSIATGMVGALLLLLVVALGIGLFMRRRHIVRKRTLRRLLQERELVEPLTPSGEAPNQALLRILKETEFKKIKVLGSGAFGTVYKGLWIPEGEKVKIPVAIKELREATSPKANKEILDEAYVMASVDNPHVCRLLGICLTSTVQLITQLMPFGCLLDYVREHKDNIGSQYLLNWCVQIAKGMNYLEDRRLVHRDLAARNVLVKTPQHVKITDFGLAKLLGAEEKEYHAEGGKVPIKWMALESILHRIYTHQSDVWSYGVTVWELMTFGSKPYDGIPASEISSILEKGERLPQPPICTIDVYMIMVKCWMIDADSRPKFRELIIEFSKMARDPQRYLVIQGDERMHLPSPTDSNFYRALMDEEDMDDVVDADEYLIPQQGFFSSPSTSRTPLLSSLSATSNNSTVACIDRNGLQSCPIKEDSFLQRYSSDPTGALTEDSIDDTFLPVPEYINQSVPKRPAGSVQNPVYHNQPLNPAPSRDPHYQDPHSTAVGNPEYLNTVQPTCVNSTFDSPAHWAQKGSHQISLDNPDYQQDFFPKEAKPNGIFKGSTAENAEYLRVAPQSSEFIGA

[2] = molecular target: Epidermal growth factor receptor (Homo sapiens, UniProt P00533, L858R); assay: Inhibition of human recombinant cytoplasmic GST-tagged EGFR L858R mutant expressed in baculovirus using TK-substrate-biotin preincubated for 15 mins followed by substrate addition measured after 60 mins by FRET-based Z'-Lyte assay
Chain of Epidermal growth factor receptor (Homo sapiens, UniProt P00533, L858R) (P00533 25-1210 L858R limits assumed): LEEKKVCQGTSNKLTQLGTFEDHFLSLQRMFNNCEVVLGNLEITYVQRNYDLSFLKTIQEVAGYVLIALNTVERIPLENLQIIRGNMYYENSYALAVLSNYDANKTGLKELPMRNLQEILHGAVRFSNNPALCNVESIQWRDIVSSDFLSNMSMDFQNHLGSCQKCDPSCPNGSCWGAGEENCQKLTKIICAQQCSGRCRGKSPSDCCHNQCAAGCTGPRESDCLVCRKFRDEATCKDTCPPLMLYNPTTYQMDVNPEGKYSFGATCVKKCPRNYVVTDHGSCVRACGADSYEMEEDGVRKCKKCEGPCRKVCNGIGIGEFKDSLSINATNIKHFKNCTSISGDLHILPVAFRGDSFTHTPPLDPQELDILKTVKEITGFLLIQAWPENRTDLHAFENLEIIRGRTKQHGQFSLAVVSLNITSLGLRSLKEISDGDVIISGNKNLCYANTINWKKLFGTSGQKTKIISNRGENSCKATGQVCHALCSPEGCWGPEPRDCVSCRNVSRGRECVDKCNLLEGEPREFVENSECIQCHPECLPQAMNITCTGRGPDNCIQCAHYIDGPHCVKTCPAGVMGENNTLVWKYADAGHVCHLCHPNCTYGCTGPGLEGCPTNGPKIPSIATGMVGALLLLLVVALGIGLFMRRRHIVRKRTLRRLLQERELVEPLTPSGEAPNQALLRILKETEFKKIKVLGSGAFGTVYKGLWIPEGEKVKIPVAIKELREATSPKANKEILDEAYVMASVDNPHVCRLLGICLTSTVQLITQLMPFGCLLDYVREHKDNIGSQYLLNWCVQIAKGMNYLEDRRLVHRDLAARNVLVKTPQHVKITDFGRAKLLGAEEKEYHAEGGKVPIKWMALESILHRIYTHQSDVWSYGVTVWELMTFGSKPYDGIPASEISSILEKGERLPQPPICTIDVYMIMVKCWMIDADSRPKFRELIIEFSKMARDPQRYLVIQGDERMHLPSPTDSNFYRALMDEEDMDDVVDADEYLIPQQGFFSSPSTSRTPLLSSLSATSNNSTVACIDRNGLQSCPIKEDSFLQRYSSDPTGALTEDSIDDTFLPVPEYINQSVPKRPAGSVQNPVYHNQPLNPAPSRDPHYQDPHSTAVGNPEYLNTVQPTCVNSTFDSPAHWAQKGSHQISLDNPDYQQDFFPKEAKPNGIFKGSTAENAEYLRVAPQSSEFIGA

[3] = molecular target: Epidermal growth factor receptor (Homo sapiens, UniProt P00533, L858R/T790M); assay: Inhibition of human recombinant cytoplasmic GST-tagged EGFR T790M/L858R double mutant (668 to 1210 residues) expressed in baculovirus using TK-substrate-biotin preincubated for 15 mins followed by substrate addition measured after 60 mins by FRET-based Z'-Lyte assay
Chain of Epidermal growth factor receptor (Homo sapiens, UniProt P00533, L858R/T790M) (P00533 25-1210 T790M/L858R limits assumed): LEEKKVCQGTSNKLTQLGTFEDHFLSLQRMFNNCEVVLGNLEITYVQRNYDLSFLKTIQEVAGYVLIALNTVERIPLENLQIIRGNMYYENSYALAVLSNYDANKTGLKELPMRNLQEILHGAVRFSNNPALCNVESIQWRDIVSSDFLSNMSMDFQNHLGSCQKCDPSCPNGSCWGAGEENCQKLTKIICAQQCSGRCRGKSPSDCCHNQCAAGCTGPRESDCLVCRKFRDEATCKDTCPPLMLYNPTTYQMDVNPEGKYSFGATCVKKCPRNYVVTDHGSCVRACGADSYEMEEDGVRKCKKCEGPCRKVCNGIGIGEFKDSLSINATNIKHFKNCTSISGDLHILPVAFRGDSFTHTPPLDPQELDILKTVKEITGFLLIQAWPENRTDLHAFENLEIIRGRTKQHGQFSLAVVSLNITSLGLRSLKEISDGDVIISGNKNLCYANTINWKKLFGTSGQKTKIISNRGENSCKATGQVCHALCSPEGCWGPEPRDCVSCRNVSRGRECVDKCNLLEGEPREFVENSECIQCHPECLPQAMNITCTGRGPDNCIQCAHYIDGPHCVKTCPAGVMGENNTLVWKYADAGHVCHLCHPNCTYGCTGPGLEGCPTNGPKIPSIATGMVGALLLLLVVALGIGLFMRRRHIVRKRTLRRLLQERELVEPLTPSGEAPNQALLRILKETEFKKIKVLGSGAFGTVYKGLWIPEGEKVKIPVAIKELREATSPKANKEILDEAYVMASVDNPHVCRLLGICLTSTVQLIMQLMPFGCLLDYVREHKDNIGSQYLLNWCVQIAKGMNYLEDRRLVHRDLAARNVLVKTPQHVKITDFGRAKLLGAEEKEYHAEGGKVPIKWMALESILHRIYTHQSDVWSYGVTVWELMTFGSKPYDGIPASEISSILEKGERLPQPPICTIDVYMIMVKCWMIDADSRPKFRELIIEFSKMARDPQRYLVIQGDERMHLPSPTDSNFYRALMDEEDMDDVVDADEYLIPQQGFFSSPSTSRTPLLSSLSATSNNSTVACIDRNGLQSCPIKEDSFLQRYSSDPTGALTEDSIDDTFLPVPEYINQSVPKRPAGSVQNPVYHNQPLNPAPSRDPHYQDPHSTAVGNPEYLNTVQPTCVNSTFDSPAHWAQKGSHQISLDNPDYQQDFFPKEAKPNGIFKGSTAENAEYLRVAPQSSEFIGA

Homo sapiens = species: Homo sapiens; assay: Selectivity ratio of IC50 for human recombinant cytoplasmic GST-tagged EGFR (668 to 1210 residues) to IC50 for human recombinant cytoplasmic GST-tagged EGFR T790M/L858R double mutant (668 to 1210 residues)
In short: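 HTRF kinase assay on wild-type EGFR and the T790M/L858R mutant, with TK-substrate-biotin, ATP, 1 mM DTT, 1 mM MnCl2 and 5 mM MgCl2. Serially diluted compounds in 1% DMSO were preincubated with kinase for 15 min. The reaction was started with ATP plus substrate, run 60 min at room temperature, then stopped with Strep-XL665/TK Ab-Cryptate and read after 1 h. Run in duplicate, at least three independent IC50 determinations.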

NCI-H1975 = assay: Antiproliferative activity against human NCI-H1975 cells harboring EGFR L858R/T790M double mutant; format: functional, cell-based
In short: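 A431 was grown in EMEM with 10% FBS; HCC827 and NCI-H1975 were grown in RPMI-1640 with 10% FBS. Cell viability experiments were repeated at least three times.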

A-431 = assay: Antiproliferative activity against human A431 cells harboring wild-type EGFR; format: functional, cell-based
HCC827 = assay: Antiproliferative activity against human HCC827 cells harboring EGFR E746-A750 deletion mutant; format: functional, cell-based
[4] = Half life in mouse liver microsomes; format: ADME, microsome
[5] = Half life in rat liver microsomes; format: ADME, microsome
[6] = Half life in dog liver microsomes; format: ADME, Canis lupus familiaris, microsome
[7] = Half life in monkey liver microsomes; format: ADME, Macaca mulatta, microsome; details: rhesus monkey
[8] = Intrinsic clearance in mouse liver microsomes; format: ADME, microsome; details: read-out: CLH
[9] = Intrinsic clearance in rat liver microsomes; format: ADME, microsome; details: read-out: CLH
[10] = Intrinsic clearance in dog liver microsomes; format: ADME, Canis lupus familiaris, microsome; details: read-out: CLH
[11] = Intrinsic clearance in monkey liver microsomes; format: ADME, Macaca mulatta, microsome; details: rhesus monkey, read-out: CLH
[12] = Half life in human hepatocytes; format: ADME, cell-based, Hepatocyte
[13] = Half life in rat hepatocytes; format: ADME, cell-based, Hepatocyte
[14] = Intrinsic clearance in rat hepatocytes assessed per million cells; format: ADME, cell-based, Hepatocyte
[15] = Tmax in Sprague-Dawley rat at 10 mg/kg, po administered via gavage by LC-MS/MS analysis; format: ADME, organism-based; details: in vivo
In short: (§1)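 Male Sprague-Dawley rats (200-240 g) received 1 mg/kg by tail-vein injection in 2% DMSO, 20% PEG400 and 78% buffered saline, or 10 mg/kg by oral gavage in 0.5% methylcellulose. Orbital sinus blood was drawn into heparinized tubes at 2, 5, 15 and 30 min and at 1, 2, 4, 8, 12 and 24 h, then centrifuged. Plasma was measured by LC/MS/MS in SRM mode, with non-compartmental analysis.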

[16] = Cmax in Sprague-Dawley rat at 10 mg/kg, po administered via gavage after 24 hrs by LC-MS/MS analysis; format: ADME, organism-based; set-up: dose 10 mg/kg, route oral; details: in vivo; in short: as §1
[17] = MRT in Sprague-Dawley rat at 10 mg/kg, po administered via gavage by LC-MS/MS analysis; format: ADME, organism-based; details: in vivo; in short: as §1
[18] = Oral bioavailability in Sprague-Dawley rat at 10 mg/kg administered via gavage after 24 hrs by LC-MS/MS analysis; format: ADME, organism-based; details: in vivo; in short: as §1
[19] = Half life in Sprague-Dawley rat at 1 mg/kg, iv by LC-MS/MS analysis; format: ADME, organism-based; details: in vivo
In short: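 Male Sprague-Dawley rats (200-240 g) were dosed either by tail vein at 1 mg/kg in 2% DMSO/20% PEG400/78% buffered saline or by oral gavage at 10 mg/kg in 0.5% methylcellulose. Blood was drawn by orbital sinus puncture at 2 min to 24 h into heparin, and plasma was analysed by LC/MS/MS in SRM mode. Parameters came from non-compartmental analysis.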

[20] = Clearance in Sprague-Dawley rat at 1 mg/kg, iv after 24 hrs by LC-MS/MS analysis; format: ADME, organism-based; details: in vivo; in short: as §1
[21] = MRT in Sprague-Dawley rat at 1 mg/kg, iv by LC-MS/MS analysis; format: ADME, organism-based; details: in vivo; in short: as §1

C=CC(=O)Nc1cc(Nc2nccc(-c3cn4c5c(cccc35)CCC4)n2)c(OC)cc1N1CC(CCN(C)C)C1
IC50 ([1]; read-out: IC50): 251 nM
IC50 [2]: 14.5 nM
IC50 [3]: 11.8 nM
Ratio IC50 (Homo sapiens): 21.3

C=CC(=O)Nc1cc(Nc2nccc(-c3cn4c5c(cccc35)CCC4)n2)c(OC)cc1N1CC(N(C)C)C1
IC50 (NCI-H1975): 143 nM
IC50 ([1]; read-out: IC50): 63.9 nM
IC50 [2]: 13.6 nM
IC50 [3]: 4.9 nM
IC50 (A-431): 1120 nM
IC50 (HCC827): 98.2 nM

C=CC(=O)Nc1cc(Nc2nccc(-n3cc(C)c4ccccc43)n2)c(OC)cc1N(C)CCN(C)C
IC50 ([1]; read-out: IC50): 715 nM
IC50 [2]: 186 nM
IC50 [3]: 287 nM
Ratio IC50 (Homo sapiens): 2.5

C=CC(=O)Nc1cc(Nc2nccc(-c3cn(C)c4ccccc34)n2)c(OC)cc1N(C)CCN(C)C [OSIMERTINIB]
half-life [4]: 23.9 min
half-life [5]: 62.4 min
half-life [6]: 21 min
half-life [7]: 63 min
CLint scaled [8]: 228 mL/min/kg
CLint scaled [9]: 40 mL/min/kg
CLint scaled [10]: 95 mL/min/kg
CLint scaled [11]: 29.7 mL/min/kg
half-life [12]: > 180 min
half-life [13]: 57.8 min
CLH [14]: 12 µL/min/10^6 cells
Tmax [15]: 2.7 h
Cmax [16]: 111 ng/mL
MRT [17]: 5.7 h
bioavailability [18]: 66.5%
half-life [19]: 270 min
clearance [20]: 110 mL/min/kg
MRT [21]: 4.8 h

C=CC(=O)Nc1cc(Nc2cc(-c3cn(C)c4ccccc34)nc(OC)n2)c(OC)cc1N(C)CCN(C)C
IC50 (NCI-H1975): 210 nM
IC50 ([1]; read-out: IC50): 636 nM
IC50 [2]: 123 nM
IC50 [3]: 10.9 nM
IC50 (A-431): > 10000 nM
IC50 (HCC827): 925 nM

C=CC(=O)Nc1cc(Nc2cc(-c3cn(C)c4ccccc34)nc(C)n2)c(OC)cc1N(C)CCN(C)C
IC50 ([1]; read-out: IC50): 192 nM
IC50 [2]: 46.5 nM
IC50 [3]: 60.6 nM
Ratio IC50 (Homo sapiens): 3.2

C=CC(=O)Nc1cc(Nc2nccc(-c3cn4c5c(cccc35)CCC4)n2)c(OC)cc1N(C)CCO
IC50 ([1]; read-out: IC50): 838 nM
IC50 [2]: 192 nM
IC50 [3]: 34.8 nM
Ratio IC50 (Homo sapiens): 24.1

C=CC(=O)Nc1cc(Nc2cc(-c3cn4c5c(cccc35)CCC4)nc(OC)n2)c(OC)cc1N(C)CCN(C)C
IC50 ([1]; read-out: IC50): 543 nM
IC50 [2]: 181 nM
IC50 [3]: 22 nM

C=CC(=O)Nc1cc(Nc2cc(-c3cn4c5c(cccc35)CCC4)ncn2)c(OC)cc1N(C)CCN(C)C
IC50 (NCI-H1975): 37.8 nM
IC50 ([1]; read-out: IC50): 3.1 nM
IC50 [2]: 1.2 nM
IC50 [3]: 2.6 nM
IC50 (A-431): 122 nM
IC50 (HCC827): 24.3 nM

C=CC(=O)Nc1cc(Nc2ncnc(-c3cn(C)c4ccccc34)c2OC)c(OC)cc1N(C)CCN(C)C
IC50 ([1]; read-out: IC50): 222 nM
IC50 [2]: 55.5 nM
IC50 [3]: 212 nM
Ratio IC50 (Homo sapiens): 1

C=CC(=O)Nc1cc(Nc2nccc(-c3cn4c5c(cccc35)CCC4)n2)c(OC)cc1N(C)CC(=O)N(C)C
IC50 ([1]; read-out: IC50): > 1000 nM
IC50 [2]: 498 nM
IC50 [3]: 278 nM
Ratio IC50 (Homo sapiens): > 3.6

C=CC(=O)Nc1cc(Nc2nccc(-c3cn4c5c(cccc35)CCC4)n2)c(OC)cc1N1CC(CN(C)C)C1
IC50 (NCI-H1975): 166 nM
IC50 ([1]; read-out: IC50): 202 nM
IC50 [2]: 11.6 nM
IC50 [3]: 6.7 nM
IC50 (A-431): 1470 nM
IC50 (HCC827): 290 nM

C=CC(=O)Nc1cc(Nc2nccc(-c3cn4c5c(cccc35)CCC4)n2)c(OC)cc1N1CCN(C)CC1
IC50 ([1]; read-out: IC50): 877 nM
IC50 [2]: 64.3 nM
IC50 [3]: 55.5 nM
Ratio IC50 (Homo sapiens): 15.8

C=CC(=O)Nc1cc(Nc2nccc(-c3cn4c5c(cccc35)CCC4)n2)c(OC)cc1N(C)CCN(C)C(C)=O
IC50 ([1]; read-out: IC50): > 1000 nM
IC50 [2]: 386 nM
IC50 [3]: 188 nM
Ratio IC50 (Homo sapiens): > 5.3

C=CC(=O)Nc1cc(Nc2nccc(-c3cn4c5c(cccc35)CCC4)n2)c(OC)cc1N1CCC(CN(C)C)C1 (stereo unspecified)
IC50 (NCI-H1975): 99.9 nM
IC50 ([1]; read-out: IC50): 8.8 nM
IC50 [2]: 4 nM
IC50 [3]: 1.9 nM
IC50 (A-431): 514 nM
IC50 (HCC827): 71.7 nM

C=CC(=O)Nc1cc(Nc2nccc(-n3ncc4ccccc43)n2)c(OC)cc1N(C)CCN(C)C
IC50 [1]: Not Active
IC50 [2]: > 600 nM
IC50 [3]: > 600 nM

C=CC(=O)Nc1cc(Nc2cc(-c3cn(C)c4ccccc34)ncn2)c(OC)cc1N(C)CCN(C)C
IC50 (NCI-H1975): 33.8 nM
IC50 ([1]; read-out: IC50): 2.3 nM
IC50 [2]: 2.2 nM
IC50 [3]: 1.6 nM
IC50 (A-431): 128 nM
IC50 (HCC827): 16.2 nM

C=CC(=O)Nc1cc(Nc2nccc(-c3cn4c5c(cccc35)CCC4)n2)c(OC)cc1N1CCNC(=O)C1
IC50 [1]: Not Active
IC50 [2]: 428 nM
IC50 [3]: 1230 nM

C=CC(=O)Nc1cc(Nc2ncnc(-c3cn(C)c4ccccc34)c2F)c(OC)cc1N(C)CCN(C)C
IC50 ([1]; read-out: IC50): 32.1 nM
IC50 [2]: 9.9 nM
IC50 [3]: 94.8 nM
Ratio IC50 (Homo sapiens): 0.34

C=CC(=O)Nc1cc(Nc2nc(OC)cc(-c3cn(C)c4ccccc34)n2)c(OC)cc1N(C)CCN(C)C
IC50 (NCI-H1975): 320 nM
IC50 ([1]; read-out: IC50): 685 nM
IC50 [2]: 155 nM
IC50 [3]: 13 nM
IC50 (A-431): > 10000 nM
IC50 (HCC827): 1170 nM
